Data on three molecules can be found in ChEMBL document CHEMBL1149745, “An antiplatelet aggregation principle and X-ray structural analysis of cis-khellactone diester from Peucedanum japonicum” (1992).

Common to all, as to type: functional, Oryctolagus cuniculus, Platelet
The nature of assay [1]: Antiplatelet aggregation activity in PAF-induced rabbit platelets assessed as aggregation at 100 ug/ml. Put shortly:
(§1)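 Platelets preincubated 3 min at 37° with test agent (100 µg/ml) or 0.5% DMSO as control, then challenged with an inducer: ADP 20 µM, PAF 2 ng/ml, arachidonic acid 100 µM, collagen 10 µg/ml. Percent aggregation reported as means ± S.E.M., n = 3–6, compared against the respective control.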

Assay [2] is described as follows: Antiplatelet aggregation activity in ADP-induced rabbit platelets assessed as aggregation at 100 ug/ml. Put shortly:
as §1

Assay [3] is described as follows: Antiplatelet aggregation activity in collagen-induced rabbit platelets assessed as aggregation at 100 ug/ml. Put shortly: as §1
A short description of assay [4]: Antiplatelet aggregation activity in arachidonic acid-induced rabbit platelets assessed as aggregation at 100 ug/ml. Put shortly:
as §1

Take `CC(C)CC(=O)O[C@H]1c2c(ccc3ccc(=O)oc23)OC(C)(C)[C@H]1OC(=O)CC(C)C`: the Activity in assay [1] came out at 0%; in assay [2], 8.8%; in assay [3], 39.3%; in assay [4], 49.8%.

With `CC(C)=CC(=O)O[C@H]1c2c(ccc3ccc(=O)oc23)OC(C)(C)[C@H]1OC(=O)CC(C)C` (relative stereo), the Activity stood at 57.4% in assay [1], 64% in assay [2], 75.7% in assay [3] and 76.3% in assay [4].

Take `CC(C)=CC(=O)O[C@H]1c2c(ccc3ccc(=O)oc23)OC(C)(C)[C@H]1OC(=O)C=C(C)C` (relative stereo): the Activity worked out at 73.2% in assay [1], 61.7% in assay [2], 72.3% in assay [3] and 43.6% in assay [4].
